Published values pooled from the literature.
Target: Serine/threonine-protein kinase PAK 1 (PAK1, Homo sapiens, UniProt Q13153)

N#CC1(c2ccccn2)CCN(Cc2cc(C(=O)O)c(=O)n3ccccc23)CC1 — remaining binding (cell-free assay; competition with immobilised ligand; 1 µM): 86%
Cn1cc(-c2cccc(N3CCc4c(sc5c4CC(C)(C)C5)C3=O)c2CO)cc(Nc2ccncn2)c1=O — inhibition (enzyme activity; inhibitor; 1 µM): 9%
Cc1nn(C)cc1-c1nc2c(N3CCN(Cc4ccc(Cl)cc4)CC3)c(Cl)cnc2[nH]1 — remaining binding (binding; competition with immobilised ligand; 1 µM): 100%
COc1cc(Nc2ncc(F)c(Nc3ccc4c(n3)NC(=O)C(C)(C)O4)n2)cc(OC)c1OC — inhibition (binding; competition with immobilised ligand; 10 µM): 91%
C#Cc1n[nH]c2c(-c3cn([C@@H](C)c4ccccc4)c(=O)[nH]c3=O)cc(F)cc12 — inhibition (enzyme activity; inhibitor; 0.1 µM): 5.7%
COc1ncccc1-c1cnn2ccc(N3CCN(C(=O)OC(C)C)CC3)nc12 — remaining binding (binding; competition with immobilised ligand; 1 µM): 100%
C#Cc1n[nH]c2c(-c3cn(C(C)c4ccccn4)c(=O)[nH]c3=O)cc(F)cc12 (centres unmarked) — inhibition (enzyme activity; inhibitor; 1 µM): 3.4%
Nc1ncc(-c2nc(N3CCOCC3)nc(N3CCOCC3)n2)c(C(F)F)n1 — remaining binding (binding; competition with immobilised ligand; 10 µM): 63%
Cn1cc(-c2cc(F)cc(N3CCn4c(cc5c4CCCC5)C3=O)c2CO)cc(Nc2ccc(N3CCN(C4COC4)CC3)cn2)c1=O — inhibition (enzyme activity; inhibitor; 0.1 µM): 5%
Cn1cncc1[C@@](O)(COc1ccc(C#N)cc1-c1ccc(OC(F)(F)F)cc1)c1ccc(C#N)cc1 — remaining binding (cell-free assay; competition with immobilised ligand; 1 µM): 100%
O=c1[nH]c2ccccc2n1C1CCN(Cc2ccc(-c3[nH]c4cc5ncnc5cc4nc3-c3ccccc3)cc2)CC1 — remaining signal (cell-free assay; 0.5 µM): 90.6%
